# The list is not random: actives were taken first. Their share in the collection is about 1%.
# VIM-2 inh: inhibitors of Pseudomonas aeruginosa VIM-2 metallo-beta-lactamase. purified VIM-2, nitrocefin hydrolysis, epi-absorbance fluorescence. inhibition, % at 5.6 µM. 0.89% of 290,000 active;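 active = inhibition above the mean of all tested compounds plus 3 SD, cutoff set per screening run, cut at about 7.5% in these data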;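 also: red hydrolysis product quenches plate fluorescence so inhibitors raise well fluorescence; 0% = enzyme with DMSO and 100% = DMSO without enzyme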
# RAD54 branch: inhibitors of human RAD54 branch migration; RAD54 Holliday junction branch migration, FAM/BHQ fluorescence; inhibition, % at 10.4 µM; AID 602329; Q92698; 0.14% of 360,000 active;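 active = mean normalized replicate activity at least 40 and at least half of replicates scoring 40 or more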;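 also: 0% = median of neutral control wells and 100% = median of positive control wells; inhibitors cause a drop in the FAM fluorescence signal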
# Target sequence (Q92698 whole entry, looked up): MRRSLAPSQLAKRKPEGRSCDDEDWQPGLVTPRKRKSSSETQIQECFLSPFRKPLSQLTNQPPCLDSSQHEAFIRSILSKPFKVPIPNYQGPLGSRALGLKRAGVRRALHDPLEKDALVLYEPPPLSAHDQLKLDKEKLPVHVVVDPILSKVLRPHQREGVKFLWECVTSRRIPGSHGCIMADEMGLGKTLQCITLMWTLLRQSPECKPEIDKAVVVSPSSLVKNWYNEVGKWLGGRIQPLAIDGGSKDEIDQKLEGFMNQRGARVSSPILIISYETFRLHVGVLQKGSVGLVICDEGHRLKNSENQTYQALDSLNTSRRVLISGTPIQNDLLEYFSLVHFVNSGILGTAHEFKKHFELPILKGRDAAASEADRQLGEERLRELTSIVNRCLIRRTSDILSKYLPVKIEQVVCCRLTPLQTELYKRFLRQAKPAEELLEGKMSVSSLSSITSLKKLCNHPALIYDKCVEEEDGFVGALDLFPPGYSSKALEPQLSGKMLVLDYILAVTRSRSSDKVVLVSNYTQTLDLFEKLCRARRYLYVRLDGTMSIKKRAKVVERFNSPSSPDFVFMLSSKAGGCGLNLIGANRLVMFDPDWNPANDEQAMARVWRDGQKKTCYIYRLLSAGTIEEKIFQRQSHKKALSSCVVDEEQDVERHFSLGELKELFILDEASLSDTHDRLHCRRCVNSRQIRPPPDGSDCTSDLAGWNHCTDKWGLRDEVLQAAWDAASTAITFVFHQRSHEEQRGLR
# IMP-1 inh: inhibitors of Pseudomonas aeruginosa IMP-1 metallo-beta-lactamase; purified IMP-1, nitrocefin hydrolysis, epi-absorbance fluorescence; inhibition, % at 5.6 µM; 0.45% of 290,000 active; AID 1556;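 active = inhibition above the mean plus 3 SD of all compounds in the same screening run, cut at about 4.5% in these data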;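 also: 0% = IMP-1 with DMSO and 100% = DMSO wells lacking enzyme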
#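 Material – recombinant IMP-1 enzyme, purified · Amount – IMP-1 0.2 nM before substrate addition · Medium – HEPES buffer pH 7.1 with ZnSO4 and Brij 35 · Timing – 25 °C, 15 min preincubation, 25 min reaction · Measured by – plate fluorescence quenching by hydrolysis product, ex 480/em 530 nm · Read-out – percent enzyme inhibition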
# DNA FID counter: counter-screen for HCV NS3 helicase inhibitors: DNA intercalator displacement; 0.17% of 290,000 active; DNA fluorescent intercalator displacement, fluorescence; inhibition, % at 7.9 µM; AID 1845; in the data active = inhibition above about 37%;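 also: 0% = vehicle and 100% = reference compound; higher means more ethidium bromide displaced from hairpin DNA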
# PvdQ inh: blocks Pseudomonas aeruginosa PvdQ acylase activity | 0.063% of 340,000 active | inhibition, % at 10 µM | purified PvdQ acylase, fluorescence plate reader; in the data active = inhibition above about 30%, passing the limit was not always enough;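 also: 0% = vehicle neutral wells and 100% = reference inhibitor wells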
# * hit, by the source's call; . = no result given.
SMILES,VIM-2 inh,RAD54 branch,IMP-1 inh,DNA FID counter,PvdQ inh
O=C(c1cccnc1)N1C[C@@H]2[C@H](c3ccccc31)[C@H](CO)N2CC1CCCCC1,.,-0.6,.,.,.
Cn1c(SCC(=O)n2c3c(c4ccccc42)CCCC3)nnc1-c1ccccc1,8.7*,-6.6,1.3,-2.1,-12.9
COC(=O)c1cc(OC)c(OC)cc1N=CC1=C(O)CC(C)(C)CC1=O,0.7,9.4,5.1*,-10.7,-2.9
Cc1cc(=O)n(CC(=O)NCCN2CCOCC2)c2c1c(C)nn2-c1ccccc1,6.8,-1.9,-1.4,7.3,-7.0
O=C(NCc1ccc2c(c1)OCO2)[C@@H]1[C@@H](CO)[C@@H]2Cn3c(cccc3=O)[C@H]1N2Cc1ccncc1,.,13.2,.,.,.
COCCNC(=O)C[C@@H]1C[C@H]2c3cc(NC(=O)c4ccc5c(c4)OCO5)ccc3O[C@H]2[C@H](CO)O1,.,-3.7,.,.,.
CC(C)Cc1nnc(NC(=O)CCC(=O)Nc2ccc(Cl)cc2)s1,-4.3,.,-0.9,-14.2,-2.9
O=c1[nH]c(=S)[nH]c2c1C(c1ccc(Br)cc1)c1c([nH]c(=S)[nH]c1=O)O2,-7.5,55.6*,-2.2,-1.1,-8.7
COc1ccc(OCC(=O)NNC(=O)Cc2coc3cc(OC)ccc23)cc1,-2.2,-11.5,5.6*,-10.0,18.5
NS(=O)(=O)c1ccc(NC(=S)NC(=O)c2ccc(-c3ccccc3)cc2)cc1,0.3,0.3,5.5*,-5.4,-7.0
N#C/C(=C\c1cccnc1)c1ccccn1,-0.7,-5.3,-2.8,-4.1,-8.0
COc1ccc(NC(=O)N(C)C[C@H]2Oc3ncc(-c4cccnc4)cc3C(=O)N([C@@H](C)CO)C[C@H]2C)cc1,.,2.8,.,.,.
NC(=O)c1ccc(NC(=O)CCC(=O)c2cccs2)cc1,-3.6,-16.0,5.0*,-9.7,-10.1
CCOC(=O)c1sc(NC(=O)CCN2CCC(C)CC2)c(C(=O)OCC)c1C,2.1,.,-0.7,-1.4,16.2
O=C(CN1CCOCC1)N[C@H]1CC[C@H](CCNC(=O)C2CCCC2)O[C@@H]1CO,.,15.7,.,.,.
Cc1ccc(S(=O)(=O)N[C@H]2C=C[C@H](CC(=O)NCc3ccncn3)O[C@@H]2CO)cc1,.,6.6,.,.,.
Cc1cc(Nc2ccc(Br)cc2)n2nc(C)nc2n1,4.7,22.8,-2.7,-6.2,-9.7
O=S(=O)(c1ccc(Cl)cc1)N1CCC(N2CCCCCC2)CC1,-2.2,-2.0,5.7*,9.7,-1.6
Cc1c(C)c2ccc(OCC(=O)NC3CCN(Cc4ccccc4)CC3)cc2oc1=O,12.0*,7.5,-3.2,8.8,-13.8
O=C(COC(=O)c1ccccc1SCC(=O)NC1CCS(=O)(=O)C1)NC1CCS(=O)(=O)C1 (stereo not given),0.3,.,-2.5,-3.0,-6.9
C[C@H]1CN([C@@H](C)CO)C(=O)c2cccc(NS(C)(=O)=O)c2O[C@H]1CN(C)CC1CC1,.,9.7,.,.,.
CCCNC(=O)C[C@H]1CC[C@@H]2[C@@H](COc3ccc(NC(=O)c4cscn4)cc3C(=O)N2C)O1,.,2.7,.,.,.
O=C(C[C@H]1CC[C@H](NC(=O)Cc2ccccn2)[C@@H](CO)O1)NCCc1ccncc1,.,4.5,.,.,.
CN(C)CCCN1C(=O)c2cccc3c([N+](=O)[O-])ccc(c23)C1=O,4.2,.,-1.1,41.2*,-1.9
Cc1noc(C)c1NC(=O)Nc1ccc2c(c1)C(=O)N([C@H](C)CO)C[C@H](C)[C@@H](CN(C)Cc1ccc(Cl)c(Cl)c1)O2,.,-3.6,.,.,.
SMILES,VIM-2 inh,RAD54 branch,IMP-1 inh,DNA FID counter,PvdQ inh
COC(=O)C1CCN(CCCOc2ccc(CN3CCN(c4ccc([N+](=O)[O-])cc4)CC3)cc2)CC1,-1.0,2.9,-2.3,46.5*,1.7
CCSc1nnc2c3cc(CC)ccc3n(C)c2n1,8.2*,-8.7,-2.8,-25.9,7.5
CO[C@@H]1CN(C)C(=O)c2cc(NC(=O)c3ccno3)ccc2OC[C@H](C)NC[C@@H]1C,.,-37.0,.,.,.
CC1CCCC(NCC(O)COC(c2ccc(F)cc2)c2ccc(F)cc2)C1C (stereo not given),3.2,10.6,-0.4,46.5*,-21.0
CCOCCCNC(=O)c1cc2c(s1)-c1ccccc1SC2,-0.1,-0.7,-2.0,-21.2,-11.8
CCS(=O)(=O)NCC[C@H]1CC[C@@H](NC(=O)C2CCCC2)[C@H](CO)O1,.,2.6,.,.,.
COc1ccc(/C=N/NC(=O)C(N)=O)c(OC)c1OC,-2.5,.,8.4*,-3.0,-0.4
CN1C(=O)/C(=C/c2ccc(C(=O)Nc3ccc(O)cc3C(=O)O)cc2)SC1=S,-0.4,-10.7,-3.5,38.9*,-3.5
C[C@H]1CN([C@@H](C)CO)C(=O)c2cc(NC(=O)Cc3ccccc3)ccc2O[C@@H]1CN(C)S(=O)(=O)c1ccc(Cl)cc1,.,11.8,.,.,.
CN(C)CCCNS(=O)(=O)c1ccc(N2CCC(c3ccc(Cl)cc3)=N2)cc1,1.2,.,-0.9,37.1*,.
Cc1ccc(S(=O)(=O)Nc2ccc3c(c2)C(=O)N([C@H](C)CO)C[C@@H](C)[C@@H](CN(C)C(=O)Cc2ccccc2)OCCCC[C@@H](C)O3)cc1,.,-2.3,.,.,.
O=C(Nc1ccc(-c2cn3ccccc3n2)cc1)c1cccs1,-4.0,.,6.4*,5.8,1.4
C[C@H]1CN([C@@H](C)CO)C(=O)Cc2cc(NS(=O)(=O)c3cccs3)ccc2O[C@@H]1CN(C)C,.,-8.9,.,.,.
O=[N+]([O-])c1ccccc1N/N=C1\CC2CC=CC12 (stereo not given),-1.9,.,-3.1,1.1,58.1*
O=c1[nH]c2ccccc2n1Cc1ccccc1,-2.8,0.7,-2.5,-3.5,-18.2
Cc1cc(Nc2ccc(F)cc2)n2nc(C)nc2n1,9.7*,-4.7,2.0,-1.9,-4.1
CCCCN(C)CCNC(=O)c1nn(-c2ccc(OC)cc2)c(=O)c2c1c1ccccc1n2C,8.3*,10.5,-2.2,26.4,0.6
CCOC(=O)c1cnc(-n2nc(C)cc2C)nc1NC1CCCC1,8.4*,1.2,-3.5,-28.0,-3.3
CCCNC(=O)N1C[C@H](O)COC[C@@H]2O[C@@H](CC(=O)N3CCCCC3)CC[C@H]21,.,0.2,.,.,.
Cc1cc(NC(=O)c2cc(F)c(F)cc2Cl)no1,0.2,.,-0.8,-0.4,91.6*
C[C@@H]1CCCCO[C@H](CN(C)S(C)(=O)=O)[C@@H](C)CN([C@@H](C)CO)C(=O)c2cc(NC(=O)Nc3ccc(F)cc3)ccc2O1,.,-7.1,.,.,.
c1ccc(-c2nc(N3CCCCCC3)c3ccccc3n2)nc1,2.6,56.4*,5.8*,-2.8,-3.5
Cc1cccc(-n2c(CNC(=O)c3cccc([N+](=O)[O-])c3C)n[nH]c2=S)c1,8.8*,-2.3,-3.1,0.5,-17.1
c1ccc2c(N3CCCCC3)nc(N3CCCC3)nc2c1,10.8*,4.6,-2.6,22.5,-13.5

# Screening data (PubChem BioAssay)
